The values below come from ChEMBL document CHEMBL2163306, “Synthesis of new chiral xanthone derivatives acting as nerve conduction blockers in the rat sciatic nerve” (Eur J Med Chem, 2012).

Calls of active or inactive are those of the source. The rule behind the calls is not given here.

The nature of data set [1]: Toxicity in isolated Wistar rat sciatic nerve assessed as axonal damage by LDH assay. The data set is classed as tissue-based. The conditions noted are these: ex_vivo. A digest of the protocol: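 Neuronal damage in isolated Wistar rat sciatic nerve bundles was gauged from LDH activity leaked into the incubation medium over time, following the Bergmeyer method.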
The test system of data set [2] is Erythrocyte. The data set can be described thus: Antihemolytic activity against hypotonic hemolysis in Wistar rat erythrocytes at 100 uM after 10 mins relative to sucrase. Format: functional, cell-based. A digest of the protocol: (§1)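 Blood was taken by puncture from urethane-anaesthetized (1.2 g/kg) Wistar rats and heparinised. After centrifugation, plasma and leukocyte layer were removed and cells were resuspended in 154 mM NaCl/10 mM phosphate buffer pH 7.0. The suspension was added to drug dilutions in hypotonic NaCl/phosphate buffer pH 7.0 (NaCl 63–67 mM for 50% haemolysis) and held 10 min at room temperature. It was then spun, and supernatant haemoglobin was read at 540 nm. Run in duplicate; expressed as relative haemolysis.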

For data set [3], the system named is Erythrocyte. Put plainly: Antihemolytic activity against hypotonic hemolysis in Wistar rat erythrocytes at 0.1 to 1 uM after 10 mins. Format: functional, cell-based. An outline of the steps: as §1
Data set [4] has as its system Sciatic nerve. Put plainly: Inhibition of amplitude of compound action potential in isolated Wistar rat sciatic nerve after 15 mins by electrophysiology assay. Format: functional, tissue-based. A digest of the protocol: (§2)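 Sciatic nerve bundles 3–4 cm long came from adult Wistar rats (200–400 g). Drugs in Tyrode's solution were applied cumulatively (0.100–3.00 µM) at 1 mL/min flow, with at least 15 min contact each. Blockade was taken as percentage decrement in compound action potential amplitude versus control. Solvent was at most 0.05% v/v.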

Data set [5] deals with Erythrocyte. The data set can be described thus: Antihemolytic activity against hypotonic hemolysis in Wistar rat erythrocytes at 0.3 to 1 uM after 10 mins. The data set is classed as functional, cell-based. A digest of the protocol: as §1
For data set [6], the system named is Sciatic nerve. The data set can be described thus: Inhibition of amplitude of compound action potential in isolated Wistar rat sciatic nerve at 0.1 to 3 uM after 15 mins by electrophysiology assay. The data set is classed as functional, tissue-based. A digest of the protocol:
as §2

The test system of data set [7] is Erythrocyte. Put plainly: Antihemolytic activity against hypotonic hemolysis in Wistar rat erythrocytes at 0.1 to 100 uM after 10 mins. Format: functional, cell-based. A digest of the protocol:
as §1

The subject of data set [8] is Erythrocyte. Put plainly: Antihemolytic activity against hypotonic hemolysis in Wistar rat erythrocytes at 0.1 to 30 uM after 10 mins. Format: functional, cell-based. A digest of the protocol:
as §1

Data set [9] can be described thus: Antihemolytic activity against hypotonic hemolysis in Wistar rat erythrocytes at 100 uM after 10 mins relative to control. Format: functional, Erythrocyte. A digest of the protocol: as §1
Data set [10] deals with Erythrocyte. Put plainly: Antihemolytic activity against hypotonic hemolysis in Wistar rat erythrocytes after 10 mins. Format: functional, cell-based. A digest of the protocol:
as §1

Regarding `COc1ccc2c(=O)c3cc(C(=O)N[C@H](CO)C(C)C)ccc3oc2c1`, the Activity result in data set [1] is “Non-toxic”. The result in the data set on Erythrocyte [2] and with Erythrocyte [3] was Active. Further, in the data set with Sciatic nerve [4], the inhibition result was “Dose-dependent effect”.

Take `COc1ccc2c(=O)c3cc(C(=O)N[C@H](CO)CC(C)C)ccc3oc2c1`: the Activity entry in [1] is on record as “Non-toxic”. Besides, the inhibition result in the data set with Sciatic nerve [4] is “Dose-dependent effect”. Moreover, the outcome in the data set on Erythrocyte [5] was Active.

Consider `OC[C@H]1O[C@@](CO)(O[C@H]2O[C@H](CO)[C@@H](O)[C@H](O)[C@H]2O)[C@@H](O)[C@@H]1O`, for which, in the data set with Sciatic nerve [6], the inhibition entry was “inactive”. Moreover, the result with Erythrocyte [7] was Active.

With `O=c1c2ccccc2oc2ccccc12` [XANTHONE], the outcome in the data set on Erythrocyte [8] was inactive. Further, the Ratio in [9] is given as 0.686.

With `CCCCOc1cc(C(=O)NCCN(CC)CC)c2ccccc2n1` [DIBUCAINE], the Activity result in the data set on Erythrocyte [10] was “Dose-dependent effect”. Also, the inhibition result with Sciatic nerve [6] was “Active”. The Ratio in [9] is reported as 0.421.

Consider `COc1ccc2c(=O)c3cc(C(=O)N[C@@H](C)c4ccc(C)cc4)ccc3oc2c1`, for which the Activity result in data set [1] is given as “Non-toxic”. Moreover, the inhibition result in the data set on Sciatic nerve [4] was “Dose-dependent effect”. The outcome in the data set on Erythrocyte [5] was Active. Moreover, in [9], the Ratio is recorded as 0.967.
